Source: PubChem (several laboratories)
The full list was thinned out, with hits kept by preference.
H69AR growth 86K: growth inhibitors of human H69AR lung tumor cells; H69AR lung tumor viability, ATP luminescence, 72 h; hits give low values; viability, % at 10 µM; actives 6% (n = 85,000); AID 598;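 active means viability at or below 40%; inactive means viability above 40%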;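 further: multidrug resistant small cell line overexpressing MRP-1 efflux transporter; 100% = mean luminescence of untreated control wells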
HUVEC prolif 384: human endothelial cell proliferation inhibition; viability, % at 10 µM (by protocol); actives 1.1% (n = 86,000); HUVEC proliferation, CellTiter-Glo luminescence, 72 h; hits give low values; AID 648;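 active means viability at or below 30%; inactive means viability above 30%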;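 further: 100% = median luminescence of DMSO-only cell control wells on each plate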
Lung fibro prol: blocks proliferation of human lung fibroblasts | LL 47 human lung fibroblast viability, ATP luminescence; hits give low values | viability, % at 10 µM | actives 1.1% (n = 85,000) | AID 719;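 active means viability at or below 50% in the single dose screen; inactive means viability above 50%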;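 further: compound exposure lasted 72 h before the ATP readout; 100% = median luminescence of untreated cell-only wells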
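Test system: LL 47 human lung fibroblasts / Incubation: 72 h compound exposure at 37 °C after overnight plating / Technique: luminescent ATP detection, CellTiter-Glo / Compound dosing: 0.1% DMSO in all compound wells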
HCT116 bCat-KO: beta-catenin-lacking colon tumor cell growth suppression. HCT116 beta-catenin knockout viability, CellTiter-Glo, 60 h; hits give low values. viability, % at 10 µM. actives 1.5% (n = 140,000);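 active means viability at or under a set limit, the compound median less 4 SD, cut at about 6% in these data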;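 further: 0% = Hyamine 1622 control at 20 µM and 100% = untreated cell control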
PTK2B oligo ant: blocks oligomerization of human Pyk2 in cells. Q14289. Q293 cells, Pyk2 FERM NanoBiT luminescence; hits give low values. z-score (the deposit names both 25 µM and 10 µM). actives 0.83% (n = 99,000). AID 1347419;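 active means Z-score of -3 or lower, scaled per plate to the spread of control and sample wells; inactive means z-score above -3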;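 further: negative z-score means lost luminescence so less FERM oligomerization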
Target sequence (Q14289 whole entry, looked up): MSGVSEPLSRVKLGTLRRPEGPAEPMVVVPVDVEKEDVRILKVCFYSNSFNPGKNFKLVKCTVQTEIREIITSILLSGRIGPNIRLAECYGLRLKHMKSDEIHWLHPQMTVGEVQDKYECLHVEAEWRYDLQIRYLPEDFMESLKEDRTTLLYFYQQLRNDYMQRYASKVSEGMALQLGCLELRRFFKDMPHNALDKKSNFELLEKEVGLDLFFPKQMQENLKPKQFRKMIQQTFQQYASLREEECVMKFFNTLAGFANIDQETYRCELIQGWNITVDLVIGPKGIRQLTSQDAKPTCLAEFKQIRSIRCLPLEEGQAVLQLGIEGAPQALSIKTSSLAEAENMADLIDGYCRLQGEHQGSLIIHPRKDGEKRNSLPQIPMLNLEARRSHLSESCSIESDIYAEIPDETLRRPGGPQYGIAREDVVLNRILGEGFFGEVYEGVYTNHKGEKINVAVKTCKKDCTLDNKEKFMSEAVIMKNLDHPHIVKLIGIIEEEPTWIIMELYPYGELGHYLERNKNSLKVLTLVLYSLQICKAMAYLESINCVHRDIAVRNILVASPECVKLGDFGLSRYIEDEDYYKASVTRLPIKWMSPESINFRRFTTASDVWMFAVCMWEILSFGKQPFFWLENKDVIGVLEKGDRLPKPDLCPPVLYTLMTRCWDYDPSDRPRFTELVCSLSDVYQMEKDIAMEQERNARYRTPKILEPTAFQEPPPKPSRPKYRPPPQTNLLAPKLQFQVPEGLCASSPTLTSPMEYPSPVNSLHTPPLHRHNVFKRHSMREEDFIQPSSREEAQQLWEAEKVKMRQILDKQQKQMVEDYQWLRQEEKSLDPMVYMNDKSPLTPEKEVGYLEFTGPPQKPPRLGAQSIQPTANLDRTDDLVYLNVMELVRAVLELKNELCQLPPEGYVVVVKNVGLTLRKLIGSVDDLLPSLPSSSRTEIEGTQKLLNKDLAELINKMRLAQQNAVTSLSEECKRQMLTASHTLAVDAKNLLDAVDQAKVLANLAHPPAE
HCT116 PTEN-null: PTEN-deleted cell growth suppression; HCT116 PTEN-null viability, CellTiter-Glo, 60 h; hits give low values; viability, % at 10 µM; actives 1.2% (n = 140,000);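 active means viability at or below a set limit, 4 SD under the median of all tested compounds, cut at about 3.7% in these data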;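 further: PTEN knockout HCT116 line with beta catenin targeted HCT116 as companion control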
An asterisk follows results filed as active; . = no result shown.

SMILES	H69AR growth 86K	HUVEC prolif 384	Lung fibro prol	HCT116 bCat-KO	PTK2B oligo ant	HCT116 PTEN-null
CC(C)c1ccc(CN2CC(C(=O)O)CC2=O)cc1 (stereo unspecified)	108.6	106.0	106.2	95.2	-0.13	97.6
O=c1cc(-c2ccccc2)[nH]c2nc3ccccc3n12	13.7*	52.7	66.2	20.9	-2.24	16.6
CS(=O)(=O)N(CC(=O)NC1CC1)C1CCCCC1	.	.	.	94.3	.	90.5
CCOc1ccccc1N1CCN(c2nc(N)c(C#N)c(CC#N)c2C#N)CC1	20.1*	87.1	94.6	91.0	-0.68	82.6
O=c1cc(-c2ccccc2)[nH]c2ccccc12	31.0*	53.0	57.5	8.9	1.36	13.2
CCOC(=O)/C=c1\s/c(=C\c2c(OCC)ccc3ccccc23)c(=O)n1CC(=O)NCC1CCCO1 (stereo unspecified)	30.1*	77.9	88.8	68.0	-1.89	64.3
Cc1ccc2c(N)c(C(=O)N(c3ccccc3)c3ccccc3)sc2n1	83.3	89.1	97.0	93.8	0	91.2
CC1(C)Cc2cccc(OCC(=O)Nc3cc(C(F)(F)F)ccc3N3CCOCC3)c2O1	87.6	91.2	86.1	76.7	-2.38	83.8
COc1cccc(C(c2nnnn2Cc2ccco2)N2CCN(c3cccc(C)c3C)CC2)c1OC (stereo unspecified)	93.9	95.9	88.5	35.6	-3.88*	34.3
CC(C)CC(COCc1ccc(Cl)cc1)N1CCN(C(=O)c2ccc(Cl)cc2Cl)CCC1=O (stereo unspecified)	.	.	.	29.1	.	26.3
Cc1onc(-c2ccccc2)c1C(=O)Nc1sc2c(c1C#N)CCC2	16.1*	67.8	75.9	35.6	0.18	25.8
Cc1cc(NC(=O)c2c(F)cccc2F)n(-c2nc3ccccc3[nH]2)n1	36.5*	71.8	85.2	17.9	-1.74	14.1
O=C(O)CCC(C(=O)O)n1c(O)c(C2=c3ccccc3=NC2=O)sc1=S (stereo unspecified)	93.1	85.3	92.8	94.8	-0.82	90.9
O=C(N/N=C(\c1ccccc1)c1cccnc1)C(O)(c1ccccc1)c1ccccc1	.	.	.	76.2	-3.91*	60.9
O=C(Nc1ccc(N2CCN(C(=O)c3ccccc3)CC2)c(Cl)c1)c1ccco1	72.9	69.8	95.7	84.0	-1	83.1
CCN(CC)c1ccc2c(Cl)c(Br)c(=O)oc2c1	11.9*	46.6	33.9*	14.3	-1.48	30.4
Cc1cc(C)c(NC(=O)/C(=C/c2ccccc2)c2ccccc2)c(C)c1	.	.	.	73.5	.	74.9
CCOc1ccc(/C=C/C2=Cc3c(sc(NC(=O)CSc4n[nH]c(N)n4)c3C#N)C(C)(C)C2)cc1	1.8*	3.6*	48.0*	28.2	1.19	19.6
O=c1c2c3nc4ccccc4nc3n(-c3ccc4c(c3)OCCO4)c2ncn1C1CCCC1	20.6*	36.6	13.2*	.	-2.05	.
COC(=O)c1c(NC(=O)CC2Nc3ccccc3NC2=O)sc(C)c1C (stereo unspecified)	.	.	.	1.6*	-0.99	1.9*
C=CCn1c(=NC(=O)c2ccc(S(=O)(=O)N3CCc4ccccc4C3)cc2)sc2cc(S(N)(=O)=O)ccc21	.	.	.	1.4*	.	1.7*
Cc1cc(C)c2nc(NC(=O)[C@@H](NC(=O)c3cccc(S(=O)(=O)N4CCOCC4)c3)C(C)C)sc2c1	.	.	.	65.8	0.95	62.5
CCn1nnc(-c2ccccc2NC(=O)c2cnccn2)n1	61.4	74.4	100.0	.	-0.11	.
N#Cc1c(NC(=O)CSc2ncn[nH]2)sc2c1CCCC2	18.1*	86.3	90.1	91.8	0.05	91.5
Cc1cc(C)cc(OCC(=O)Nc2cccc(-c3nc4ncccc4o3)c2)c1	81.6	58.0	104.6	60.9	.	65.5
SMILES	H69AR growth 86K	HUVEC prolif 384	Lung fibro prol	HCT116 bCat-KO	PTK2B oligo ant	HCT116 PTEN-null
Cc1cccc(-c2cc3c(nn2)-c2ccccc2C3=O)c1	18.7*	59.0	84.2	35.7	-0.71	30.1
N#Cc1cc2c(nc1SCC(=O)Nc1sc3c(c1C#N)CCC3)CCCCCC2	10.6*	76.6	75.2	50.4	-0.93	52.1
COc1ccc2c(c1)-c1nc(NC(=O)c3ccco3)sc1CC2	39.4*	99.6	105.5	95.9	.	85.7
Nc1nonc1-c1nc2ccccc2n1Cc1ccc(Cl)cc1	67.3	57.9	68.9	96.1	-0.2	91.7
COc1ccc(C(=O)N(Cc2ccccc2)Cc2cc3cc4c(cc3[nH]c2=O)OCCO4)cc1	17.9*	28.5*	41.8*	98.0	-2.79	95.0
Cc1nc2ccccn2c(=O)c1CCN1CCC(C(=O)c2ccc(F)cc2)CC1	89.3	87.6	90.0	80.3	.	81.0
Cc1ccc(Cl)c(NC(=O)COC(=O)c2ccccc2C(=O)c2ccc(Cl)c([N+](=O)[O-])c2)c1Cl	.	.	.	2.1*	.	2.0*
Cc1cc(NC(=O)c2ccc3c(c2)C(=O)N(CCC(C)C)C3=O)no1	39.9*	93.2	99.5	71.5	-0.22	67.8
CCCOc1ccc(C(=O)Nc2ccc(Cl)cn2)cc1	90.4	95.3	94.2	79.8	0.29	77.4
CCOc1ccc(C(=O)Nc2ccc(NC(=O)c3cccs3)cc2)cc1[N+](=O)[O-]	.	.	.	92.9	.	91.4
CCOC(=O)c1sc(NC(=O)CSc2n[nH]c(-c3ccncc3)n2)c(C#N)c1C	18.6*	47.5	98.0	98.3	-2.12	106.7
O=C(Nc1nc2c(s1)CCCC2)C1COc2ccccc2O1 (stereo unspecified)	86.5	94.4	95.7	77.3	.	76.0
COc1ccc(-c2nn3c(-c4ccc(F)cc4)nnc3s2)cc1	69.9	107.4	94.6	95.6	-1.91	94.3
O=C(CN1C2=NCCCN2c2ccccc21)c1ccc(Cl)cc1Cl	.	.	.	45.5	.	36.6
C=C1C(=O)[C@@]23[C@H](O)C[C@@H]4C(C)(C)CC[C@H](O)[C@@]4(C)[C@@H]2CC[C@@H]1[C@H]3O	.	.	.	2.1*	.	1.3*
CCOC(=O)c1ccc(N/C=C/C(=O)c2ccco2)cc1	17.0*	95.3	106.9	60.5	0.73	59.2
N#CC1=C(N)NC(SCc2ccc(F)cc2)=C(C#N)C12CCCCC2	10.4*	36.4	54.1	18.9	-1.37	18.0
COc1ccccc1CCC(=O)Nc1nc2ccccc2[nH]1	21.1*	90.3	90.6	7.2	-0.61	8.1
CCn1c(=S)sc2c(=O)n(-c3ccccc3)c(SC)nc21	61.4	94.4	102.1	68.4	-2.04	65.3
CCOc1ccc(Nc2oc(-c3ccc(Cl)cc3)nc2C#N)cc1	32.5*	81.6	42.3*	72.6	-0.23	63.3
CCOc1ccc2nc(NC3=NCN(Cc4ccco4)CN3)nc(C)c2c1	51.4	30.0	52.0	.	.	.
CC1CCCCN1C(=O)Cn1cc(/C=C2/C(=O)Nc3ccccc32)c2ccccc21 (stereo unspecified)	56.9	53.7	72.1	41.9	.	37.8
O=C(CCN1CCN(c2ccccc2F)CC1)Nc1ccccc1F	94.5	109.6	93.4	89.0	0.83	98.7
